Legend:
[1] = system: DSS-induced experimental colitis; assay: DSS-induced experimental colitis model in mice; assay type: in vivo; conditions: DB07565 rectally daily
How it was run: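 Male C57BL/6 J mice, 7–8 weeks, randomised by weight into groups of six. Colitis induced with 3 % (w/v) DSS in drinking water for 7 days. Test compound dissolved in DMSO, diluted in PBS to 50 or 100 μM, given rectally at 100 µl/mouse daily. Oral 5-ASA 50 mg/kg daily as reference. Colons fixed in 4 % PFA and paraffin-embedded. 5 μm sections stained with H&E; immunofluorescence for Claudin-1, Occludin and ZO-1 at 4 ℃ overnight, 1 h secondary, DAPI 10 min.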

[2] = within 60 min; cited from earlier work
HT-29 cells = assay: Cell viability assay; assay type: cell-based; conditions: 100 μM, 24 h, CCK-8, N = 5
How it was run: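 HT-29 cells cultured in DMEM with 10 % FBS and 1 % penicillin/streptomycin at 37 °C, 5 % CO2. Seeded at 10,000 cells/well in 96-well plates and exposed to test compound or DMSO for 24 h at 37 °C. Viability read with CCK-8 per kit instructions; N = 5.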

human P2Y14 receptor = molecular target: T1, human P2Y14 receptor (Homo sapiens, UniProt Q15391); assay: In vitro P2Y14R antagonistic activity; assay type: cell-based
T1 sequence (Q15391 1-338): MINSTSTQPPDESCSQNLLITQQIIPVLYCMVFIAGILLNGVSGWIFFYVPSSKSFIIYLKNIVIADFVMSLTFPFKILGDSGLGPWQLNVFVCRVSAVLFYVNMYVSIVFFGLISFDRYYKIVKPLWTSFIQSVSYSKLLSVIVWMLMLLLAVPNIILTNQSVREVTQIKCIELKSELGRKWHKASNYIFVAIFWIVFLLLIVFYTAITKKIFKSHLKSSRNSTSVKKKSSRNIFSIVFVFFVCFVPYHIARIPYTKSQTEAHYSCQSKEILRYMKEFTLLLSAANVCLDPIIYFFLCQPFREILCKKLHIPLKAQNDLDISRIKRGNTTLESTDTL
How it was run: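 hP2Y14-HEK293 cells (HEK293 stably expressing human P2Y14R) grown in DMEM with 10 % FBS and 1 % penicillin/streptomycin. Seeded at 10,000 cells/well in 384-well plates and preincubated 30 min at 37 °C with test compound or DMSO. Stimulated with UDPG; intracellular cAMP measured by cAMP-Glo luminescence on a plate reader. N = 3.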

IC50 (human P2Y14 receptor): 1.58 nM
Structure (SMILES): O=C(O)CCC(=O)OC[C@@H](NC(=O)C(Cl)Cl)[C@H](O)c1ccc([N+](=O)[O-])cc1 [DB07565, Chloramphenicol succinate]
histopathological analysis of colon (H&E) ([1]; C57BL/6 J mice, 3 % DSS 7 days): mitigated DSS-induced tissue damage and inflammatory cell infiltration in the colon | gut barrier function, immunofluorescence of tight junction proteins (Claudin-1, Occludin, ZO-1) ([1]; colon tissue of DSS-treated mice): markedly enhanced gut barrier function | degradation in intestinal fluid [2]: less than 10% | cytotoxicity (cell viability) (HT-29 cells): low cytotoxicity
